# M18AAP inhibitor – blocks P. falciparum M18 aspartyl aminopeptidase. recombinant PfM18AAP, H-Glu-NHMec fluorogenic cleavage. AID 1822. 290,000 compounds, 1.2% hits. inhibition, % at 7.35 µM;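 active = inhibition above the campaign mean inhibition over all tested compounds plus 3 SD, cut at about 28% in these data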;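 note: 0% = plate median of test compound wells and 100% = 2 mM ZnCl2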
# PfGluPho inh – PfG6PD (Plasmodium falciparum) enzyme inhibition; PfGluPho enzyme, NADPH resazurin-diaphorase fluorescence; inhibition, % at 20 µM; 350,000 compounds, 0.78% hits; AID 504690;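 active = inhibition reaching at least a set limit at 20 µM in the primary screen, cut at about 59% in these data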;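 note: 0% = DMSO wells with substrate and 100% = DMSO wells lacking glucose-6-phosphate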
# Neddyl block – cullin neddylation inhibition; 360,000 compounds, 0.58% hits; TR-FRET cullin neddylation, biochemical; AID 651699; inhibition, % at 25 µM; P61081+Q13564; in the data active = inhibition above about 36%
# HKDC1 inhibitor – inhibitors of human hexokinase HKDC1 | 340,000 compounds, 0.16% hits | recombinant HKDC1, G6PDH/diaphorase resazurin coupled fluorescence | Q2TB90 | inhibition, % at 20 µM;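 active = inhibition above about 35% when tested at 20 µM, limit read from the data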;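 note: plate controls were DMSO wells with enzyme for no effect and DMSO wells lacking enzyme for full effect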
# Target sequence (Q2TB90 whole entry, looked up): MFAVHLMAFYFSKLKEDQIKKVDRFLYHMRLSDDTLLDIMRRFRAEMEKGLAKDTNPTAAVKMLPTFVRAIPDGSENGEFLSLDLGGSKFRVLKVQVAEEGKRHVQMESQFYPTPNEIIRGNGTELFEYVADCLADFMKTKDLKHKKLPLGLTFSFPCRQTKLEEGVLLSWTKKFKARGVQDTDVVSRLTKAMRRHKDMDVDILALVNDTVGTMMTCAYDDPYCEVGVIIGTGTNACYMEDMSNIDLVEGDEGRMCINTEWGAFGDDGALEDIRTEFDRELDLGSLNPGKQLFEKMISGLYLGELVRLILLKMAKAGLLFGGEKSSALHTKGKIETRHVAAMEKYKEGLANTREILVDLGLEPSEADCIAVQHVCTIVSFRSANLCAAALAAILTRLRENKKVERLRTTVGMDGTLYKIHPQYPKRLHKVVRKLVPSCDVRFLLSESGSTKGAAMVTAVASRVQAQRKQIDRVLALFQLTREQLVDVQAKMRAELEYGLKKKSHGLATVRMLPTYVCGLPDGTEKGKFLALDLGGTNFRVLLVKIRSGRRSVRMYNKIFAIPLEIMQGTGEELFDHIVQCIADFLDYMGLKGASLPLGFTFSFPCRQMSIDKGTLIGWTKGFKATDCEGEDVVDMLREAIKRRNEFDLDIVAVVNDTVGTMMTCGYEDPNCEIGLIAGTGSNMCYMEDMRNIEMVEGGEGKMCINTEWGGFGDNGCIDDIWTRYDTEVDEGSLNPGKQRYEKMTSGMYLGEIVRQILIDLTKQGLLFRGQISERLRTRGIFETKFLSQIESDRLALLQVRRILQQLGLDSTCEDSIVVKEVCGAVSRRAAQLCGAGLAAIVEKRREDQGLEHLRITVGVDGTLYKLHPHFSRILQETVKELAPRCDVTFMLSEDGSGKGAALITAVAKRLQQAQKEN
#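 Incubation: 90 min at room temperature in dark / Material: recombinant HKDC1 (HK5) hexokinase enzyme, produced in-house / Quantity: enzyme 5 µg/mL final / Compound: one dose of 20 µM, 1% DMSO / Reagent: glucose and ATP substrates / Buffer or medium: Tris pH 8.0 buffer with MgCl2, Tween-20, BSA, BME / Technique: resorufin fluorescence at 613 nm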
# An asterisk follows results filed as active; nt = not tested or not shown. Rows were chosen to be rich in hits. Some 2.2% of all compounds tested hit in one or more screens of this group.
SMILES,M18AAP inhibitor,PfGluPho inh,Neddyl block,HKDC1 inhibitor
CC(CNS(=O)(=O)c1ccc2c(c1)CC(=O)N2C)c1ccccc1 (stereo unspecified),-18,-12,16,1
NC(=O)/C(=C\c1ccco1)NC(=O)c1ccco1,nt,5,5,nt
O=C(Nc1ccc(F)cc1)C1=CC(=O)N2CCN=C2S1,29*,nt,nt,nt
O=C(/C=C/c1ccc(Br)cc1)c1ccco1,29*,19,-13,16
Cc1occc1C(=O)N/N=C/c1ccc(N(C)C)cc1,-7,2,39*,-5
O=C1CCC/C(=N\NC(=O)c2ccc(NS(=O)(=O)c3ccc(Br)cc3)cc2)C1,30*,-7,6,1
CC(=O)c1ccc(-c2ccc(C(=O)Nc3nc(-c4ccccn4)cs3)o2)cc1,nt,36,36*,-5
O=C(NCc1ccccc1Cl)[C@H]1CCCN1C(=O)[C@H]1CCCN1C(=O)c1cccs1,nt,nt,-4,nt
CCN(CC)S(=O)(=O)c1ccc(C(=O)/C=C/c2ccc(-c3ccc([N+](=O)[O-])cc3)o2)cc1,28*,35,-24,7
Cc1ccc(-n2nc3cc(C)c(N)cc3n2)cc1,-15,22,nt,12
Cc1cccn2c(=O)c(/C=N/O)c(NCc3ccccc3)nc12,2,6,43*,-4
COc1ccc(OC)c(/C=C/C(=O)N(C)CC(=O)Nc2ccc(N3CCOCC3)cc2)c1,nt,0,60*,-3
O=C(NC(=S)NNC(=O)c1ccccc1F)c1cccnc1,29*,-8,10,-11
CCc1nnc(NC(=O)CSc2nnc(C(C)NC(=O)c3ccccc3)n2C)s1 (stereo unspecified),-4,14,-3,-4
O/N=C/c1ccc(-c2cc(Cl)ccc2Cl)o1,0,-6,12,-5
CC(=O)NNc1nc(-c2ccc(NC(C)=O)cc2)cs1,31*,6,-5,-10
Cc1cc2c(=O)[nH]cnc2s1,-1,0,-2,7
Cc1ccc(C(=O)O)cc1N=Cc1cc(Br)cc(Br)c1O,9,4,41*,7
Cc1ccc(C(=O)COC(=O)COc2ccccc2C)cc1,0,-1,-5,2
CC(Sc1nccn1C)C(=O)Nc1ccccc1 (stereo unspecified),-3,0,-5,5
O=C(c1cccc(Br)c1)N1CCN(c2ccc(N3CCOCC3)nn2)CC1,nt,2,50*,-10
CCOC(=O)N1CCC(NC(=O)c2ccc3c(c2)N(C)C(=O)/C(=C/c2cccc(OC)c2)S3)CC1,5,6,21,-3
C/C(=N\NC(=O)c1ccc(N2CCCC2=O)cc1)c1ccccc1,-2,4,7,-2
CN=c1scc(-c2cccs2)n1/N=C/c1ccc(O)c(O)c1O,31*,34,-19,27
O=C(O)C/C(=C\c1cc(Cl)c2c(c1)OCO2)c1nc2ccccc2s1,6,-25,12,6
SMILES,M18AAP inhibitor,PfGluPho inh,Neddyl block,HKDC1 inhibitor
Cc1cccc(C)c1OCC(=O)N/N=C/c1cc2c(cc1[N+](=O)[O-])OCO2,22,33,-18,-1
COc1ccc(OC)c(/C=C2\S/C(=N/NC(=O)c3ccc4ccccc4c3)NC2=O)c1,-3,-49,48*,-20
Cn1cc(Cl)c(C(=O)Nc2nc3ccc([N+](=O)[O-])cc3s2)n1,30*,-26,-15,-4
CC(C)Cc1ccc(CN2C(C)C(=O)N(Cc3cn(Cc4ccco4)nn3)CCS2(=O)=O)cc1 (stereo unspecified),nt,nt,10,nt
O=[N+]([O-])c1ccc(Sc2cccc[n+]2[O-])c2nonc12,13,115*,-6,15
Cc1nc2ccc(NC(=O)COc3ccccc3)cc2s1,5,-10,9,1
CC1(C)CC(NC(=O)COc2ccc3c4c(c(=O)oc3c2)CCCC4)CC(C)(C)N1,-4,3,60*,-1
COc1ccc(NS(=O)(=O)c2cccc(C(=O)N3CCCC3)c2)cc1,nt,-1,12,-7
Cc1nc(N)sc1-c1csc(Nc2cccc(O)c2)n1,31*,27,-15,-12
O=C1C=CC(=O)N1c1ccccc1N1C(=O)C=CC1=O,nt,114*,6,-9
CCOC(=O)COc1ccccc1/C=N\NC(=O)c1cc2c(ccc3ccccc32)o1,-11,-8,55*,-3
O=C(CCC(F)(F)F)N1CCCC(N2CCN(c3cccc(Cl)c3)CC2)C1 (stereo unspecified),-6,-5,0,-1
c1coc(-c2nnc(-c3ccco3)nn2)c1,54*,49,4,30
CC(=O)c1sc2nc(-c3ccco3)ccc2c1N,18,43,82*,11
Cc1nc2ncccn2c1-c1csc(Nc2cccc(C(=O)O)c2)n1,29*,29,17,2
CCn1c(SCC(=O)NC2CCCCC2)nnc1-c1cccs1,-8,6,1,-14
COc1cccc(C2CC(=O)N3CN(c4ccccc4F)CSC3=C2C#N)c1 (stereo unspecified),15,83*,-57,7
CCN(CC)C(=O)c1cc(-c2ccc3c(c2)OCO3)on1,0,1,1,0
CCn1c(SC(=O)NC2CCCCC2)nnc1-c1cccs1,47*,16,nt,7
S=c1[nH]nc(COc2ccccc2)n1/N=C/c1ccco1,28*,14,-6,-10
CC1=CC(=O)c2c(O)ccc(O)c2C1=O,35*,nt,nt,nt
Oc1ccccc1/C=N/n1c(COc2ccccc2)n[nH]c1=S,28*,8,5,11
Cc1ccc(CNC(=O)Nc2ccc(F)cc2)n1C,31*,11,4,2
CC1(C)OC(=O)C2(Cc3ccccc3N3CCCCC32)C(=O)O1 (stereo unspecified),29*,-17,4,-1
N#C/C(C(N)=O)=c1/ccc2c(c1)N1C3=C(CCCC3)CC3CCCCC31N=2 (stereo unspecified),1,44,nt,52*
SMILES,M18AAP inhibitor,PfGluPho inh,Neddyl block,HKDC1 inhibitor
Fc1ccccc1-c1n[nH]c(=S)n1CC1CCCO1 (stereo unspecified),32*,26,5,-15
O=C1CCN(N=Nc2cccc(Cl)c2)N1,31*,nt,nt,nt
CCN(CC)S(=O)(=O)c1ccc(C(=O)NC(=S)N(CCC#N)Cc2cccnc2)cc1,7,6,-9,-4
Cc1ncc(CO)c(/C=N/NC(=S)Nc2ccc(F)cc2)c1O,24,-8,37,-25
Nc1ncnc2c1ncn2C1C=C(CO)C(O)C1O (stereo unspecified),nt,-4,26,-3
CCN(CC)CC(=O)Nc1cc(N(C)C)nc2ccccc12,-2,0,23,-3
NC(CO)C(=O)NNCc1ccc(O)c(O)c1O (stereo unspecified),29*,55,-4,15
Cc1cccc(-c2nnc(SCC(=O)c3ccc(O)cc3O)n2C)c1,18,18,-4,-2
CCOC(=O)c1cc(OC)c2cccc(CN3CCC(C)(C(=O)NCCOC)C3)c2c1 (stereo unspecified),nt,nt,50*,nt
CSc1nc2ccc3nc(NC(=O)c4ccc(C)cc4)sc3c2s1,-3,0,nt,2
CCOc1ccccc1NC(=S)N1CCN(c2ccc(O)cc2)CC1,30*,38,11,4
CCCCC1(C)NC(=S)N2N1C(=S)NC2(C)CCCC (stereo unspecified),12,8,-6,3
Cc1cccc(Nc2nnc(SCC(=O)c3c(N)n(C4CC4)c(=O)[nH]c3=O)s2)c1,nt,2,6,-1

# Screening data deposited in PubChem by several laboratories.
